According to ChEMBL document CHEMBL3994644, “Discovery of AAT-008, a novel, potent, and selective prostaglandin EP4 receptor antagonist” (Bioorg Med Chem Lett, 2017):
Values after ≈ are worked out from the molar mass of the structure shown.

Key:
[1] = Tmax in Beagle dog at 1 mg/kg, po; assay type: ADME, organism-based, Canis lupus familiaris; conditions: in vivo
In short: (§1)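 Single 1 mg/kg dose given IV or PO to rats, dogs and monkeys. Plasma pharmacokinetic parameters were derived and reported as mean SD, N = 4.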

[2] = molecular target: Prostaglandin F2-alpha receptor (Homo sapiens, UniProt P43088); test: Antagonist activity at human FP receptor
[3] = Lipophilicity, log D of the compound at pH 1.2; assay type: physicochemical; conditions: buffer
[4] = Solubility of the compound in pH 1.2 simulated gastric fluid; assay type: physicochemical
[5] = Half life in human liver microsomes; assay type: ADME, microsome
[6] = Cmax in Beagle dog at 1 mg/kg, po; assay type: ADME, organism-based, Canis lupus familiaris; parameters: dose 1 mg/kg, route oral; conditions: in vivo; in short: as §1
[7] = Elimination half life in Sprague-Dawley rat at 1 mg/kg, po; assay type: ADME, organism-based; conditions: in vivo, read-out: beta t1/2 (converted); in short: as §1
[8] = Elimination half life in Beagle dog at 1 mg/kg, iv; assay type: ADME, organism-based, Canis lupus familiaris; conditions: in vivo, read-out: beta t1/2 (converted); in short: as §1
[9] = AUC (0 to infinity) in cynomolgus monkey at 1 mg/kg, po; assay type: ADME, organism-based, Macaca fascicularis; parameters: dose 1 mg/kg, time infinity, route oral; conditions: in vivo; in short: as §1
[10] = molecular target: Prostaglandin E receptor 4 (Canis lupus familiaris, UniProt Q9TU16); test: Antagonist activity at dog recombinant EP4 receptor
[11] = Oral bioavailability in cynomolgus monkey at 1 mg/kg; assay type: ADME, organism-based, Macaca fascicularis; conditions: in vivo; in short: as §1
Prostacyclin receptor = Prostacyclin receptor (Homo sapiens, UniProt P43119); test: Antagonist activity at human IP receptor
[12] = AUC (0 to infinity) in Sprague-Dawley rat at 1 mg/kg, po; assay type: ADME, organism-based; parameters: dose 1 mg/kg, route oral, time infinity; conditions: in vivo; in short: as §1
[13] = Solubility of the compound in pH 6.5 PBS; assay type: physicochemical
[14] = Lipophilicity, log D of the compound at pH 7.4; assay type: physicochemical; conditions: buffer
[15] = Volume of distribution at steady state in Beagle dog at 1 mg/kg, iv; assay type: ADME, organism-based, Canis lupus familiaris; conditions: in vivo, read-out: Vdss
In short: (§2)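 A single intravenous injection at 1 mg/kg was given. Plasma concentration–time data gave total clearance (CL_total, mL/min/kg) and steady-state volume of distribution (Vd_ss, L/kg). Values are mean SD of N = 4 animals per species.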

[16] = molecular target: Prostaglandin E2 receptor EP2 subtype (Homo sapiens, UniProt P43116); test: Antagonist activity at human EP2 receptor
CYP2C19 = CYP2C19 (Homo sapiens, UniProt P33261); test: Inhibition of CYP2C19 (unknown origin) at 1 uM relative to control; assay type: ADME
In short: (§3)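 CYP1A, CYP2C9, CYP2C19, CYP2D6 and CYP3A activities were each tested with 1 µM test article. Results are given as percent inhibition of enzyme activity.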

Thromboxane A2 receptor = molecular target: T1, Thromboxane A2 receptor (Homo sapiens, UniProt P21731); test: Antagonist activity at human platelet TP receptor
T1 sequence (P21731 whole entry): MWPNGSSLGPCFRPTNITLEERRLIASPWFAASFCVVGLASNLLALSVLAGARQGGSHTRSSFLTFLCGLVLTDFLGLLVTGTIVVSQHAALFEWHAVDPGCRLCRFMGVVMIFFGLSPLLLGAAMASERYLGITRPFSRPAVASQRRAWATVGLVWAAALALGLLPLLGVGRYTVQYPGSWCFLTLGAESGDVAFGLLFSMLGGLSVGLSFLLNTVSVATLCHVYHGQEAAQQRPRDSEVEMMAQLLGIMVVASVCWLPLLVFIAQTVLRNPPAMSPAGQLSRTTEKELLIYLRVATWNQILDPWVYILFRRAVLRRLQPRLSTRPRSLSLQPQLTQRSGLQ

[17] = Elimination half life in cynomolgus monkey at 1 mg/kg, iv; assay type: ADME, organism-based, Macaca fascicularis; conditions: in vivo, read-out: beta t1/2 (converted); in short: as §1
[18] = Apparent permeability from apical to basolateral side in human Caco2 cells; assay type: ADME, cell-based; conditions: Caco-2
In short: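 Caco-2 monolayer permeability (Papp, apical to basolateral) was measured under constant pH, with the apical side at pH 6.5 and the basolateral side at pH 7.4.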

[19] = molecular target: Prostaglandin E2 receptor EP4 subtype (Mus musculus, UniProt P32240); test: Antagonist activity at mouse recombinant EP4 receptor assessed as inhibition of PGE2-induced cAMP level by cell based assay; assay type: functional; conditions: read-out: pA2 (converted)
In short: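 Functional antagonism was measured as inhibition of PGE2-induced cAMP in cells transfected with rodent EP4 (mouse or rat). The value is expressed as pA2.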

[20] = Volume of distribution at steady state in cynomolgus monkey at 1 mg/kg, iv; assay type: ADME, organism-based, Macaca fascicularis; conditions: in vivo, read-out: Vdss; in short: as §2
CYP2D6 = CYP2D6 (Homo sapiens, UniProt P10635); test: Inhibition of CYP2D6 (unknown origin) at 1 uM relative to control; assay type: ADME; in short: as §3
Rattus norvegicus = test: Analgesic activity in po dosed rat assessed as inhibition of carrageenan-induced mechanical hyperalgesia measured at 1 hr post dose; assay type: functional
In short: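 Rats dosed orally. Mechanical hyperalgesia was induced with carrageenan and assessed 1 h post dose. The value is the minimum effective dose (MED, mg/kg PO).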

Chain of Prostaglandin E2 receptor EP2 subtype (P43116 whole entry): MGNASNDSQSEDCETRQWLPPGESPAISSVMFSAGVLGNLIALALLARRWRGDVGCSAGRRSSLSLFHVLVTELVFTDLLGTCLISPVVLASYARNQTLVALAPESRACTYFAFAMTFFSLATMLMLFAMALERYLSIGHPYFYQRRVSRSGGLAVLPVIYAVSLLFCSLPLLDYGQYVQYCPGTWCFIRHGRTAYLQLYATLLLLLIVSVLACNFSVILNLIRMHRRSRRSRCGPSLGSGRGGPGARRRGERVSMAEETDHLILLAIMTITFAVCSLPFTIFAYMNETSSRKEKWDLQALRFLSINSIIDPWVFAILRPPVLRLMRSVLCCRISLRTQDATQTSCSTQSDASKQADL
Chain of Prostaglandin E receptor 4 (Q9TU16 whole entry): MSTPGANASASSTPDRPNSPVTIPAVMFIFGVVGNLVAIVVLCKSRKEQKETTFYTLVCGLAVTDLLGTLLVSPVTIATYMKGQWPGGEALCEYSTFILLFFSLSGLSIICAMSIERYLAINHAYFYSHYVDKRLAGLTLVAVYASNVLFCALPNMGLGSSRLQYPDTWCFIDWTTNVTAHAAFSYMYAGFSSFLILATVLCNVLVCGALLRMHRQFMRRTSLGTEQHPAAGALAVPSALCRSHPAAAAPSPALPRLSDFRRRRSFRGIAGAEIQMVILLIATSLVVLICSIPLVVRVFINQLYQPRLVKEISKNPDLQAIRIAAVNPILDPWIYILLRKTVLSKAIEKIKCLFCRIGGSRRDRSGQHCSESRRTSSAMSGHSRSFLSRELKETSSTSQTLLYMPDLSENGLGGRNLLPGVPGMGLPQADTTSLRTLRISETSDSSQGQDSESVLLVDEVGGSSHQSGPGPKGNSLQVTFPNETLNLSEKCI
Chain of CYP2D6 (P10635 whole entry): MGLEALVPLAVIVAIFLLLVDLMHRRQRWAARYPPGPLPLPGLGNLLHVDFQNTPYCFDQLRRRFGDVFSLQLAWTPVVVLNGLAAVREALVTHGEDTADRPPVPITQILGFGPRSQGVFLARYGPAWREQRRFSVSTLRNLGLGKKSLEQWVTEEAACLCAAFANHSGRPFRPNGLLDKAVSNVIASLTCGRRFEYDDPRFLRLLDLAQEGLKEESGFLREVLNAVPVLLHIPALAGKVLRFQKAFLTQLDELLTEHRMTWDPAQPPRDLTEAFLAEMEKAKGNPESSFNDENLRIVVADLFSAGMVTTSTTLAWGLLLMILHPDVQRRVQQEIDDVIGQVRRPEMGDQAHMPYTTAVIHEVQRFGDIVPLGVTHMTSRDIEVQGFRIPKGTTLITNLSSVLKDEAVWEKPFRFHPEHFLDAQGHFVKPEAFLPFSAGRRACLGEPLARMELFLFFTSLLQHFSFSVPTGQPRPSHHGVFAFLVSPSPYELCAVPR
Chain of Prostaglandin E2 receptor EP4 subtype (P32240 whole entry): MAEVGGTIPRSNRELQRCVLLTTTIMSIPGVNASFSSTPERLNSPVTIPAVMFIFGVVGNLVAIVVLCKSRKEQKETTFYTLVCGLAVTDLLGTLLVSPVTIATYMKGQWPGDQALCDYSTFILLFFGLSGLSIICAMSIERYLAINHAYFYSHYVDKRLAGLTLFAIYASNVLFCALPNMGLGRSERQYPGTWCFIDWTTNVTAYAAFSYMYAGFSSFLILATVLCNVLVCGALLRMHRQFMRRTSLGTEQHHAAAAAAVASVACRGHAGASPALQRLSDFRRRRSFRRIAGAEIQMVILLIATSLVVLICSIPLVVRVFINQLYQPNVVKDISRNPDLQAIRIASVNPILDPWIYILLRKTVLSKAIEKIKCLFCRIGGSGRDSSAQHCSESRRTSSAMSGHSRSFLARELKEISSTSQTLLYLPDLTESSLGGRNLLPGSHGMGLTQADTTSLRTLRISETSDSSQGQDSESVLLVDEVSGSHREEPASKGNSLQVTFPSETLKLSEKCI
Chain of Prostaglandin F2-alpha receptor (P43088 whole entry): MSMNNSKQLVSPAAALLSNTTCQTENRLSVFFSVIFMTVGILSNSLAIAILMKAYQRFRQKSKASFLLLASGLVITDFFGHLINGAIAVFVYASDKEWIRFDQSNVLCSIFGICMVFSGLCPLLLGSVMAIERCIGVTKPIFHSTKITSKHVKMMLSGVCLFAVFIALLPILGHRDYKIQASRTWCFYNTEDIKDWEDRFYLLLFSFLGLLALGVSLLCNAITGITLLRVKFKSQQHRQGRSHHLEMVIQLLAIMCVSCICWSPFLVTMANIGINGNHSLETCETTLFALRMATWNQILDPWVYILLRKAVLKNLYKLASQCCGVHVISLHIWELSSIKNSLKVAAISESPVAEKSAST
Chain of Prostacyclin receptor (P43119 whole entry): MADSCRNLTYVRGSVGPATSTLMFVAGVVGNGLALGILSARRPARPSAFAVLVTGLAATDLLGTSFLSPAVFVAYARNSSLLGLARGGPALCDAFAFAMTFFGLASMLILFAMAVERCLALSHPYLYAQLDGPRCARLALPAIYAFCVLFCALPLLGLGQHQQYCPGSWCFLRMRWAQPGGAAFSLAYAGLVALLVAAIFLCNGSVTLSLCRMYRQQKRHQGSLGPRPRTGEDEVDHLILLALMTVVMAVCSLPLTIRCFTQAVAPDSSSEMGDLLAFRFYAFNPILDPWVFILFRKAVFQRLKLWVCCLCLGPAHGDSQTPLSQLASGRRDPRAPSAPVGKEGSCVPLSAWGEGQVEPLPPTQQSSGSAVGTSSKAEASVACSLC
Chain of CYP2C19 (P33261 whole entry): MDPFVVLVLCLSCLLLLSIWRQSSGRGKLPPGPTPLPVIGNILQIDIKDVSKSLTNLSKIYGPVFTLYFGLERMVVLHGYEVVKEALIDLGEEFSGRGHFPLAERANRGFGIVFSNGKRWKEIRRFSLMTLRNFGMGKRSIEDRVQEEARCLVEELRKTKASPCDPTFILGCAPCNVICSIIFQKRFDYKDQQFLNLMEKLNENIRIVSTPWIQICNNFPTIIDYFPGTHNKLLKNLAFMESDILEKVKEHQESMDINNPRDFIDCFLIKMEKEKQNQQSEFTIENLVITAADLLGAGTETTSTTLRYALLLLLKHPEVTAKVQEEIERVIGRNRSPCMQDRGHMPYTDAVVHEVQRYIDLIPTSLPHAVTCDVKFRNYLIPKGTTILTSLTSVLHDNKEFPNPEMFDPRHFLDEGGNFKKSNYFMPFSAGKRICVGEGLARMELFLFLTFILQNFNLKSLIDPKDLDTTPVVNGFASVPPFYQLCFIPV

**Q.** For `C[C@H](NC(=O)c1cc(Cl)cnc1Oc1cccc(F)c1)c1ccc(C(=O)O)cc1`, which Tmax [1] is on record?
**A.** 0.438 h

**Q.** And the Ki [2]?
**A.** > 6000 nM

**Q.** And the logD [3]?
**A.** 3.8

**Q.** And the solubility [4]?
**A.** 0.29 µg/mL (≈ 0.699 µM)

**Q.** What about the half-life [5] of the same compound?
**A.** > 2 h

**Q.** What about the Cmax [6] of the same compound?
**A.** 1450 ng/mL

**Q.** And the half-life [7]?
**A.** 3.71 h

**Q.** And the half-life [8]?
**A.** 8.43 h

**Q.** And the AUC(0-inf) [9]?
**A.** 2460 ng·h/mL

**Q.** And the Ki [10]?
**A.** 38 nM

**Q.** What about the bioavailability [11] of the same compound?
**A.** 73.3%

**Q.** And the Ki (Prostacyclin receptor)?
**A.** > 6000 nM

**Q.** What about the AUC(0-inf) [12] of the same compound?
**A.** 7090 ng·h/mL

**Q.** And the solubility [13]?
**A.** 73 µg/mL (≈ 176 µM)

**Q.** What about the logD [14] of the same compound?
**A.** 0.7

**Q.** What about the Vd [15] of the same compound?
**A.** 1.21 L/kg

**Q.** And the IC50 [16]?
**A.** 1890 nM

**Q.** And the Ki [16]?
**A.** 1840 nM

**Q.** And the inhibition at 1 µM (CYP2C19)?
**A.** < 5%

**Q.** And the Ki (Thromboxane A2 receptor)?
**A.** > 6000 nM

**Q.** And the half-life [17]?
**A.** 14.5 h

**Q.** What about the Papp A→B [18] of the same compound?
**A.** 20.1 ×10⁻⁶ cm/s

**Q.** And the Kb [19]?
**A.** 1 nM

**Q.** What about the Vd [20] of the same compound?
**A.** 4.7 L/kg

**Q.** And the inhibition at 1 µM (CYP2D6)?
**A.** < 5%

**Q.** And the inhibition (Rattus norvegicus)?
**A.** Dose-dependent effect

**Q.** And the minimal effective dose (Rattus norvegicus; read-out: MED)?
**A.** 1 mg/kg
